Only some compounds are listed: those with a hit (about 1.9% of all), similar ones and a draw of the others.
CR mimetic SO: caloric restriction mimetics inhibiting age-related superoxide in yeast. S. cerevisiae aged cells, superoxide DHE fluorescence; stronger effect = lower value. superoxide response (% of plate mean), % at 10 µM. 330,000 compounds, 0.18% hits. AID 2690;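 active = superoxide response under a set limit, about three screen SD below normal, cut at about 65% in these data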;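 also: yeast aged for seven days with compound at 30 °C before DHE staining; 100% = average MFI of all compound-treated wells on the plate with controls excluded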
UCH37 inh: human UCH37 deubiquitinating enzyme inhibition; inhibition, % (no concentration beside the values); 330,000 compounds, 0.33% hits; purified proteasome/UCH37, Ub-AMC cleavage fluorescence; AID 588478;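 active = mean inhibition over replicate wells above about 20%, limit read from the data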;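 also: 0% = compound-free wells with enzyme and 100% = wells lacking proteasome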
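Material: human UCH37 enzyme supplied as purified proteasome complex. Measure: % inhibition of Ub-AMC cleavage fluorescence. Medium: pH 7.4 Tris-HCl (50 mM) with ovalbumin, ATP-MgCl2, DTT. Times: 30 min preincubation with enzyme, 25 min cleavage at room temperature. Detection: AMC fluorescence intensity at 355/460 nm.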
MIN6 prolif: inducers of beta-cell replication in MIN6 cells | proliferation, % at 10 µM | AID 2380 | MIN6 cells proliferation, ATPlite luminescence, 48 h; cells starved in 0.2% serum; 100% = growth in 10% serum | 330,000 compounds, 0.29% hits;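 active = compounds whose signal lies at least 3.5 SD above the mean of all wells on their plate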;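 also: 0% = DMSO-treated cells in low-serum medium and 100% = 10% serum control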
NR1D1 modulator: modulates human Rev-erb alpha binding to DNA; Rev-erbα–FITC-DNA binding, fluorescence polarization, 90 min; activity, % at 10 µM; 370,000 compounds, 0.79% hits;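 active = activity above about 14%, limit read from the data; passing the limit was not always enough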;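 also: 0% = DMSO wells with 35 nM protein and 100% = DMSO wells with 750 nM protein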
Target sequence (P20393 whole entry, looked up): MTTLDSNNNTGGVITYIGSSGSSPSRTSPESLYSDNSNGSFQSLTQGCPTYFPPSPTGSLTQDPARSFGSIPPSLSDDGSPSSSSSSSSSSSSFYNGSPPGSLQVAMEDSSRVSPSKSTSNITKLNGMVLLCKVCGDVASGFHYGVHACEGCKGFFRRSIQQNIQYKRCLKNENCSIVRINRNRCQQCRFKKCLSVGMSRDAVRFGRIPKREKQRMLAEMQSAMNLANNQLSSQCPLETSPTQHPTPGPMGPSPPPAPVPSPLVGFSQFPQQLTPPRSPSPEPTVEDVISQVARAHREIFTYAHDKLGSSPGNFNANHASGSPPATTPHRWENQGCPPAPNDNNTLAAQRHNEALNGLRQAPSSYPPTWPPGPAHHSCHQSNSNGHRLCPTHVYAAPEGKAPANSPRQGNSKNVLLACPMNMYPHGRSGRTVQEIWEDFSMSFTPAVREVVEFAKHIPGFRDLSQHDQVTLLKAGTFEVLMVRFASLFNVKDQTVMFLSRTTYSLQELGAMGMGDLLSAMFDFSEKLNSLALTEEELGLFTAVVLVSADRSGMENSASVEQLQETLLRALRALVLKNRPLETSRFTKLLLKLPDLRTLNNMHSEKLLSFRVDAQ
PG9 Ab binder: binds the HIV-1 gp120 antibody PG9; AID 624416; TR-FRET gp120-PG9 antibody binding; inhibition, % at 6.7 µM; 360,000 compounds, 0.43% hits; in the data active = inhibition above about 8.5%
Rce1 inhib: inhibitors of yeast Ras-converting enzyme. Q03530. yeast membranes, quenched prenylated peptide cleavage fluorescence. calls only. 290,000 compounds, 0.27% hits;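 active = fall in fluorescence gain of 50% or more versus controls, with final raw signal at or below 3038400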;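 also: plate controls were neutral control wells for no effect and wells lacking membranes for full effect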
NR1D1 mod conf: Rev-erb alpha (human) modulation, hit confirmation; 3,000 compounds, 61% hits; shares compounds with NR1D1 modulator; activation, % at 25 µM; Rev-erb alpha FITC-DNA binding, fluorescence polarization, 90 min; AID 1259319;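 active = activation at or above a set limit, or at least 3 SD above the negative control mean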;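 also: 0% = 35 nM protein with DMSO and 100% = 750 nM protein high control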
RORg DNA counter: affects RORgamma DNA binding in a Rev-erb alpha counter-screen; 910 compounds, 8% hits; AID 1259320; IC50, µM; purified RORgamma protein-FITC-DNA binding, fluorescence polarization; shares compounds with NR1D1 modulator;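 active = Compounds whose fitted half-maximal concentration for disrupting protein-DNA binding is below 10 micromolar; the record names Rev-erb in its text, so the target is in doubt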
The depositor's hits bear a star; i = inactive; x = no result given.

SMILES	CR mimetic SO	UCH37 inh	MIN6 prolif	NR1D1 modulator	PG9 Ab binder	Rce1 inhib	NR1D1 mod conf	others
Cc1ccc(S(=O)(=O)Nc2ccccc2C(N)=O)cc1	104.8	-34.3	2.2	0.7	-2.2	i	x
Cc1nonc1NC(=O)CSc1nc2cc(Cl)ccc2c2c1CCCC2	90.7	-2.0	-1.4	173.2*	x	i	131.6*
COc1ccc(OC)c(C=NNC(=O)C(=O)N2CCCC2)c1	x	1.1	x	x	x	x	x
COc1ccc(CN(C(=O)CON=Cc2ccccc2)c2ccccc2C(=O)O)cc1	x	2.2	x	x	x	x	x
CCOC(=O)c1cc2c(nc1NC(=S)NCc1ccccc1)CCCC2	105.5	-0.5	-2.4	37.6*	-0.2	i	22.9*
CCCCn1c(SCC(=O)Nc2cc(C)on2)nc2ccsc2c1=O	105.7	1.6	0.5	45.1*	-3.2	i	27.1*
CNc1oc(-c2ccccc2)nc1S(=O)(=O)c1ccc(C)cc1	99.3	-0.4	1.2	-0.8	-0.3	i	x
Cc1ccc(C(=O)Nc2nnc(-c3ccc(C(C)(C)C)cc3)s2)cc1	103.5	-6.2	1.2	26.2*	-1.1	i	3.4
Cc1ccc2cc(C=NNC(=O)CN3CCOCC3)c(Cl)nc2c1	x	7.1	x	x	x	x	x
Cc1ccc(NC(=O)CSc2nc3ccccc3nc2N2CCOCC2)c(C)c1	96.8	0.6	-1.9	38.4*	3.7	i	40.3*	RORg DNA counter=>40
Cc1cc(=O)oc2cc(OCC3CC(c4ccc(N(C)C)cc4)=NO3)ccc12 (stereo not given)	96.4	-2.8	-1.1	7.1	0.3	x	x
O=C(Cn1cnc([N+](=O)[O-])n1)NN=Cc1ccc2ccccc2c1	x	5.1	x	x	x	x	x
Cc1cccc(-c2nnn3c2nc(NCCc2ccc(S(N)(=O)=O)cc2)c2ccccc23)c1	91.0	-337.3	-3.3	78.3*	1.2	i	56.2*	RORg DNA counter=i
COc1ccc(CNC(=S)NN=Cc2ccc(OC)c(OC)c2)cc1	x	7.8	x	x	x	x	x
COc1ccc(-c2ccc3oc(-c4ccsc4)c(-c4ccc(OC)cc4)c3c2)cc1	119.3	-0.3	-4.6	0.8	0.0	i	x
Cc1cc(C)c2nc(SCC(=O)N3CCCCC3)c(C#N)cc2c1	x	3.5	x	27.5*	-1.2	i	23.3*
COc1ccc(-c2csc3nc(-c4ccc(C)cc4)oc(=O)c23)cc1OC	148.3	-14.8	-5.6	27.4*	0.5	i	-3.6
N#CCCn1cc(/C=C(\C#N)c2nc3ccccc3s2)c(-c2ccc(F)cc2)n1	122.2	-88.2	0.6	45.3*	-2.2	i	34.9*
CC(C)Cc1nc2sc3c(=O)[nH]cnc3c2c2c1CCC2	110.6	-28.5	0.8	38.1*	3.7	i	9.4
O=C(CSc1ncnc2c1oc1ccccc12)Nc1ccc2c(c1)OCCO2	98.7	2.0	-3.0	676.1*	8.2	i	568.7*	RORg DNA counter=i
COc1ccc(C=NNC(=O)c2cccc(NC(=O)c3ccccc3)c2)c(C(=O)O)c1OC	x	4.8	x	x	x	x	x
Cc1ccc(OCC(=O)Nc2ccc(O)c(-c3nc4ccccc4o3)c2)cc1	109.0	x	-3.7	102.6*	6.6	i	38.4*	RORg DNA counter=i
CC(C)COc1cccc(C(=O)Nc2ccc(S(=O)(=O)N3CCOCC3)cc2)c1	95.1	3.6	-1.5	-7.5	-1.8	i	x
O=C(Cn1c(=O)n(CC2CCCO2)c(=O)c2ccccc21)c1ccc(Cl)c(Cl)c1 (stereo not given)	99.3	-0.6	-2.6	27.4*	5.0	x	23.6*
CCCC(=O)NC(c1cccs1)c1cc([N+](=O)[O-])c2cccnc2c1O (stereo not given)	106.3	12.5	x	9.1	-3.0	i	x
CCOC(=O)Cc1csc(/N=C/c2c(O)n(-c3ccc(C)c(C)c3)c(=O)c3ccccc23)n1	103.1	-171.5	-3.4	22.6*	-0.9	i	5.4
COc1ccc(C(=O)Nc2cccc(OC)c2)cc1	81.1	0.8	-4.9	-0.1	1.9	i	x

From PubChem BioAssay
